Laboratory results: ChEMBL document CHEMBL5131497, “Design, Synthesis, and Characterization of TNP-2198, a Dual-Targeted Rifamycin-Nitroimidazole Conjugate with Potent Activity against Microaerophilic and Anaerobic Bacterial Pathogens” (J Med Chem, 2022)
≈ marks a conversion by molar mass, not a printed value.

Legend:
Helicobacter pylori [1] = assay: Antibacterial activity against Helicobacter pylori infected in C57/BL6 mouse assessed as bacterial load in stomach at 10 mg/kg administered twice daily via oral gavage starting from 7 days post inoculation and administered for 7 days (reference value: 5.25 log10CFU); format: functional; details: time 7 day
Gardnerella vaginalis [2] = assay: Antibacterial activity against Gardnerella vaginalis clinical isolate USA; format: functional
Gardnerella vaginalis [3] = assay: Antibacterial activity against Gardnerella vaginalis clinical isolate China; format: functional
Actinomyces naeslundii = assay: Antibacterial activity against Actinomyces naeslundii ATCC 1210; format: functional
Clostridioides difficile [4] = assay: Antibacterial activity against Clostridioides difficile clinical isolate USA; format: functional
Clostridioides difficile [5] = assay: Antibacterial activity against Clostridioides difficile clinical isolate China; format: functional
Helicobacter pylori [6] = assay: Antibacterial activity against Helicobacter pylori clinical isolate USA; format: functional
Helicobacter pylori [7] = assay: Antibacterial activity against Helicobacter pylori clinical isolate China; format: functional
Staphylococcus aureus = assay: Antibacterial activity against Staphylococcus aureus ATCC 29213; format: functional
Helicobacter pylori [8] = assay: Antibacterial activity against rifampicin resistant Helicobacter pylori harboring rpoBL525I/D530N mutant; format: functional
Clostridioides difficile [9] = assay: Antibacterial activity against rifampicin-resistant Clostridioides difficile harboring rpoBQ489K mutant; format: functional
Helicobacter pylori [10] = assay: Antibacterial activity against Helicobacter pylori ATCC 700392 at 1:1 compound to rifampicin molar ratio measured after 5 days in presence of rifampicin by agar dilution method; format: functional; details: ATCC 700392, 120 h, time 5 day
In short: (§1)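 Agar dilution per CLSI: two-fold serial dilutions from 100× stocks in Mueller–Hinton agar with aged (≥2 weeks) sheep blood (5% v/v). Strains were wild-type ATCC 700392 (CB1531) and derived mutants carrying defined resistance determinants. MIC was read after 5 days at 35 °C under microaerobic conditions from a campylobacter gas-generating system. Routine culture was on TSA with 5% sheep blood.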

Helicobacter pylori [11] = assay: Antibacterial activity against Helicobacter pylori ATCC 700392 at 1:1 compound to rifabutin molar ratio measured after 5 days in presence of rifabutin by agar dilution method; format: functional; details: ATCC 700392, 120 h, time 5 day
In short: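 Agar dilution per CLSI. Wild-type H. pylori ATCC 700392 (CB1531). Drugs prepared from 100× stocks as 2-fold dilutions in Mueller–Hinton agar with aged (≥2 weeks) sheep blood (5% v/v). Combinations were at 1:1 molar ratio. MIC read after 5 days at 35 °C under microaerobic atmosphere from a campylobacter gas-generating system.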

Helicobacter pylori [12] = assay: Antibacterial activity against metronidazole-resistant Helicobacter pylori CB1573 harboring rdxAR16S mutant measured after 5 days by agar dilution method; format: functional; details: CB1573, 120 h, time 5 day
In short: (§2)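 Agar dilution per CLSI. Wild-type ATCC 700392 (CB1531) and its derivatives carry defined resistance determinants. Drugs, alone or in 1:1 molar mixtures, were diluted 2-fold from 100× stocks into Mueller–Hinton agar with aged (≥2 weeks) sheep blood (5% v/v). MIC read after 5 days at 35 °C under microaerobic conditions from a campylobacter gas-generating system.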

Helicobacter pylori [13] = assay: Antibacterial activity against metronidazole-resistant Helicobacter pylori CB1573 harboring rdxAR16S mutant at 1:1 compound to rifabutin molar ratio measured after 5 days in presence of rifabutin by agar dilution method; format: functional; details: CB1573, 120 h, time 5 day; in short: as §2
Helicobacter pylori [14] = assay: Antibacterial activity against rifampicin-resistant Helicobacter pylori CB1902 harboring rpoBV149F mutant at 1:1 compound to rifampicin molar ratio measured after 5 days in presence of rifampicin by agar dilution method; format: functional; details: CB1902, 120 h, time 5 day; in short: as §2
Helicobacter pylori [15] = assay: Antibacterial activity against rifampicin-resistant Helicobacter pylori CB1903 harboring rpoBD530V mutant at 1:1 compound to rifabutin molar ratio measured after 5 days in presence of rifabutin by agar dilution method; format: functional; details: CB1903, 120 h, time 5 day; in short: as §1
Helicobacter pylori [16] = assay: Antibacterial activity against rifampicin-resistant Helicobacter pylori CB1614 harboring rpoBL525I/D530N at 1:1 compound to rifampicin molar ratio measured after 5 days in presence of rifampicin by agar dilution method; format: functional; details: CB1614, 120 h, time 5 day; in short: as §2
Helicobacter pylori [17] = assay: Antibacterial activity against metronidazole/rifampicin-resistant Helicobacter pylori CB1771 harboring rpoBL525I/D530N/rdxAE75stop mutant measured after 5 days by agar dilution method; format: functional; details: CB1771, 120 h, time 5 day; in short: as §2
Helicobacter pylori [18] = assay: Antibacterial activity against metronidazole/rifampicin-resistant Helicobacter pylori CB1771 harboring rpoBL525I/D530N/rdxAE75stop mutant at 1:1 compound to rifampicin molar ratio measured after 5 days in presence of rifampicin by agar dilution method; format: functional; details: CB1771, 120 h, time 5 day
In short: (§3)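 Agar dilution MIC per CLSI. Resistant derivatives of wild-type ATCC 700392 carrying defined rpoB/rdxA mutations. Test agent combined 1:1 molar with the partner drug. Agents prepared from 100× stocks and serially 2-fold diluted into Mueller–Hinton agar containing 5% v/v aged (≥2 weeks) sheep blood. Plates incubated 5 days at 35 °C under a microaerobic atmosphere from a gas-generating system.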

Helicobacter pylori [19] = assay: Antibacterial activity against metronidazole/rifampicin-resistant Helicobacter pylori CB1893 harboring rpoBL525I/D530N/rdxAR16S mutant measured after 5 days by agar dilution method; format: functional; details: CB1893, 120 h, time 5 day; in short: as §2
Helicobacter pylori [20] = assay: Antibacterial activity against metronidazole/rifampicin-resistant Helicobacter pylori CB1893 harboring rpoBL525I/D530N/rdxAR16S mutant at 1:1 compound to rifampicin molar ratio measured after 5 days in presence of rifampicin by agar dilution method; format: functional; details: CB1893, 120 h, time 5 day; in short: as §3
Clostridioides difficile [21] = assay: Antibacterial activity against Clostridioides difficile CB1921 ATCC BAA1382 at 1:1 compound to rifampicin molar ratio measured after 3 days in presence of rifampicin; format: functional; details: CB1921 ATCC BAA1382, 72 h, time 3 day
Clostridioides difficile [22] = assay: Antibacterial activity against rifampicin-resistant Clostridioides difficile CB1934 harboring rpoBQ489K mutant at 1:1 compound to rifampicin molar ratio measured after 3 days in presence of rifampicin; format: functional; details: CB1934, 72 h, time 3 day
Fannyhessea vaginae = assay: Antibacterial activity against Atopobium vaginae BAA-55; format: functional
Clostridioides difficile [23] = assay: Antibacterial activity against fluoroquinolone-resistant Clostridioides difficile CB1939 at 1:1 compound to rifampicin molar ratio measured after 3 days in presence of rifampicin; format: functional; details: CB1939, 72 h, time 3 day
Clostridioides difficile [24] = assay: Antibacterial activity against fluoroquinolone-resistant Clostridioides difficile CB1941 harboring gyrAD71Y/T82A mutant at 1:1 compound to rifampicin molar ratio measured after 3 days in presence of rifampicin; format: functional; details: CB1941, 72 h, time 3 day
Clostridioides difficile [25] = assay: Antibacterial activity against rifampicin/fluoroquinolone-resistant Clostridioides difficile CB1940 harboring rpoBQ489K/gyrAA118S mutant at 1:1 compound to rifampicin molar ratio measured after 3 days in presence of rifampicin; format: functional; details: CB1940, 72 h, time 3 day
Clostridioides difficile [26] = assay: Antibacterial activity against rifampicin/fluoroquinolone-resistant Clostridioides difficile CB1942 harboring rpoBQ489K/gyrAD71Y/T82A mutant at 1:1 compound to rifampicin molar ratio measured after 3 days in presence of rifampicin; format: functional; details: CB1942, 72 h, time 3 day
Bacteroides fragilis = assay: Antibacterial activity against metronidazole-resistant Bacteroides fragilis MMX 3387; format: functional
Campylobacter gracilis = assay: Antibacterial activity against Bacteroides gracilis ATCC 33236 MMX 1270; format: functional
Bacteroides uniformis = assay: Antibacterial activity against Bacteroides uniformis MMX 1277; format: functional
Phocaeicola vulgatus = assay: Antibacterial activity against metronidazole-resistant Bacteroides vulgatus 3490; format: functional
Clostridium sporogenes = assay: Antibacterial activity against Clostridium sporogenes ATCC 19404; format: functional
Fusobacterium nucleatum = assay: Antibacterial activity against Fusobacterium nucleatum ATCC 10953; format: functional
Gardnerella vaginalis [27] = assay: Antibacterial activity against Gardnerella vaginalis ATCC 14018; format: functional
Gardnerella vaginalis [28] = assay: Antibacterial activity against Gardnerella vaginalis ATCC 49145; format: functional
Peptostreptococcus sp. = assay: Antibacterial activity against Peptostreptococcus magnus ATCC 14956; format: functional
[29] = tested on: Porphyromonas asaccharolytica; assay: Antibacterial activity against metronidazole-resistant Prevotella asaccharolytica MMX 3552; format: functional
Veillonella parvula = assay: Antibacterial activity against Veillonella parvula ATCC 17745 MMX 1272; format: functional
Syrian golden hamster = assay: Antibacterial activity against Clostridioides difficile UNT-103-1 infected in Syrian hamster assessed as mortality at 100 mg/kg, po administered once a daily for 5 days after 18 hrs post 10 mg/kg clindamycin treatment and measured upto 21 days; format: functional, Mesocricetus auratus; details: time <= 21 day
In short: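 Male Golden Syrian hamsters (80-90 g), housed singly, were gavaged with C. difficile UNT103-1 grown in sporulation medium broth and diluted to OD600 1 in prereduced broth. […] From 18 h later, drug or vehicle was given by oral gavage once daily for 5 days. Survival was recorded through day 21.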

Work on `CC[C@H]1OC(=O)[C@H](C)[C@@H](O[C@H]2C[C@@](C)(OC)[C@@H](O)[C@H](C)O2)[C@H](C)[C@@H](O[C@@H]2O[C@H](C)C[C@H](N(C)C)[C@H]2O)[C@](C)(OC)C[C@@H](C)C(=O)[C@H](C)[C@@H](O)[C@]1(C)O` [CLARITHROMYCIN] yielded an Activity (Helicobacter pylori [1]) of 2.85 log10CFU.
With `Cc1ncc([N+](=O)[O-])n1CCO` [METRONIDAZOLE] the MIC (Gardnerella vaginalis [2]) was at least 2 µg/mL, the MIC90 (Gardnerella vaginalis [2]) was 64 µg/mL (≈ 374 µM) and the MIC (Gardnerella vaginalis [3]) was at least 16 µg/mL. The MIC90 (Gardnerella vaginalis [3]) was at least 32 µg/mL, the MIC (Actinomyces naeslundii) was 256 µg/mL (≈ 1500 µM) and the MIC (Clostridioides difficile [4]) was 0.12 µg/mL (≈ 0.701 µM). The MIC (Clostridioides difficile [5]) was at most 0.06 µg/mL, the MIC90 (Clostridioides difficile [5]) was 0.125 µg/mL (≈ 0.73 µM) and the MIC90 (Helicobacter pylori [6]) was 128 µg/mL (≈ 748 µM). The MIC (Helicobacter pylori [7]) was at least 0.25 µg/mL, the MIC90 (Helicobacter pylori [7]) was at least 16 µg/mL and the MIC (Staphylococcus aureus) was over 32 µg/mL. For the same molecule, the MIC (Helicobacter pylori [8]) was over 32 µg/mL, the MIC (Clostridioides difficile [9]) was over 8 µg/mL and the MIC (Helicobacter pylori [10]) was 0.5 µg/mL. For the same molecule, the MIC (Helicobacter pylori [11]) was at most 2 ng/mL, the MIC (Helicobacter pylori [12]) was 32 µg/mL (≈ 187 µM) and the MIC (Helicobacter pylori [13]) was at most 2 ng/mL. It also gave an MIC (Helicobacter pylori [14]) of 8 µg/mL, an MIC (Helicobacter pylori [15]) of 1 µg/mL and an MIC (Helicobacter pylori [16]) of 8 µg/mL. The MIC (Helicobacter pylori [17]) was 32 µg/mL (≈ 187 µM), the MIC (Helicobacter pylori [18]) was over 32 µg/mL and the MIC (Helicobacter pylori [19]) was 32 µg/mL (≈ 187 µM). The MIC (Helicobacter pylori [20]) was over 32 µg/mL, the MIC (Clostridioides difficile [21]) was at most 0.03 µg/mL and the MIC (Clostridioides difficile [22]) was 2 µg/mL. It also gave an MIC (Fannyhessea vaginae) of 128 µg/mL (≈ 748 µM), an MIC (Clostridioides difficile [23]) of at most 0.03 µg/mL and an MIC (Clostridioides difficile [24]) of at most 0.03 µg/mL. For the same molecule, the MIC (Clostridioides difficile [25]) was 2 µg/mL, the MIC (Clostridioides difficile [26]) was 2 µg/mL and the MIC (Bacteroides fragilis) was over 256 µg/mL. It also gave an MIC (Campylobacter gracilis) of over 256 µg/mL, an MIC (Bacteroides uniformis) of over 256 µg/mL and an MIC (Phocaeicola vulgatus) of 128 µg/mL (≈ 748 µM). The MIC (Clostridium sporogenes) was 0.06 µg/mL (≈ 0.351 µM), the MIC (Fusobacterium nucleatum) was 0.06 µg/mL (≈ 0.351 µM) and the MIC (Gardnerella vaginalis [27]) was 4 µg/mL (≈ 23.4 µM). It also gave an MIC (Gardnerella vaginalis [28]) of 4 µg/mL (≈ 23.4 µM), an MIC (Peptostreptococcus sp.) of 1 µg/mL (≈ 5.84 µM) and an MIC [29] of 1 µg/mL (≈ 5.84 µM). The MIC (Veillonella parvula) was 2 µg/mL (≈ 11.7 µM) and the Activity (Syrian golden hamster) was 100%.
